ChEMBL document CHEMBL1128440 (J Med Chem, 1995)

Legend:
Rattus norvegicus [1] = species: Rattus norvegicus; assay: Tissue biodistribution into estrogen-primed immature female rat uterus/blood at 3 hr time interval; format: ADME, organism-based; settings: in vivo
Procedure, shortened: (§1)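 Immature female Sprague-Dawley rats (25 days old, ≈50 g, five per time point) primed with estradiol, 5 μg sc daily for 2 days in 50% ethanol/sunflower seed oil, used 24 h after the last injection. The 18F-labeled ligand was given iv by tail vein in 10% ethanol/saline. Decapitated at 1 or 3 h; blood and organs weighed and gamma-counted. Reported as %ID/g ± SD, n = 5.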

Rattus norvegicus [2] = species: Rattus norvegicus; assay: Tissue biodistribution into estrogen-primed immature female rat fat at 1 hr low time interval; format: ADME, organism-based, Adipose tissue; settings: in vivo; procedure, shortened: as §1
Rattus norvegicus [3] = species: Rattus norvegicus; assay: Tissue biodistribution into estrogen-primed immature female rat fat at 1 hr time interval; format: ADME, organism-based, Adipose tissue; settings: in vivo; procedure, shortened: as §1
Rattus norvegicus [4] = species: Rattus norvegicus; assay: Tissue biodistribution into estrogen-primed immature female rat fat at 3 hr time interval; format: ADME, organism-based, Adipose tissue; settings: in vivo; procedure, shortened: as §1
Rattus norvegicus [5] = species: Rattus norvegicus; assay: Tissue biodistribution into estrogen-primed immature female rat uterus/muscle at 1 hr low time interval; format: ADME, organism-based; settings: in vivo; procedure, shortened: as §1
Rattus norvegicus [6] = species: Rattus norvegicus; assay: Tissue biodistribution into estrogen-primed immature female rat uterus/muscle at 1 hr time interval; format: ADME, organism-based; settings: in vivo
Rattus norvegicus [7] = species: Rattus norvegicus; assay: Tissue biodistribution into estrogen-primed immature female rat uterus/muscle at 3 hr time interval; format: ADME, organism-based; settings: in vivo
Rattus norvegicus [8] = species: Rattus norvegicus; assay: Tissue biodistribution into estrogen-primed immature female rat blood at 1 hr blocked time interval; format: ADME, organism-based; settings: in vivo; procedure, shortened: as §1
Rattus norvegicus [9] = species: Rattus norvegicus; assay: Tissue biodistribution into estrogen-primed immature female rat blood at 1 hr low time interval; format: ADME, organism-based; settings: in vivo; procedure, shortened: as §1
Rattus norvegicus [10] = species: Rattus norvegicus; assay: Tissue biodistribution into estrogen-primed immature female rat blood at 1 hr time interval; format: ADME, organism-based; settings: in vivo; procedure, shortened: as §1
Rattus norvegicus [11] = species: Rattus norvegicus; assay: Tissue biodistribution into estrogen-primed immature female rat blood at 3 hr time interval; format: ADME, organism-based; settings: in vivo; procedure, shortened: as §1
Rattus norvegicus [12] = species: Rattus norvegicus; assay: Tissue biodistribution into estrogen-primed immature female rat bone at 1 hr blocked time interval; format: ADME, organism-based, Bone element; settings: in vivo; procedure, shortened: as §1
Rattus norvegicus [13] = species: Rattus norvegicus; assay: Tissue biodistribution into estrogen-primed immature female rat bone at 1 hr time interval; format: ADME, organism-based, Bone element; settings: in vivo; procedure, shortened: as §1
Rattus norvegicus [14] = species: Rattus norvegicus; assay: Tissue biodistribution into estrogen-primed immature female rat bone at 3 hr time interval; format: ADME, organism-based, Bone element; settings: in vivo; procedure, shortened: as §1
Rattus norvegicus [15] = species: Rattus norvegicus; assay: Tissue biodistribution into estrogen-primed immature female rat brain at 1 hr blocked time interval; format: ADME, organism-based; settings: in vivo; procedure, shortened: as §1
Rattus norvegicus [16] = species: Rattus norvegicus; assay: Tissue biodistribution into estrogen-primed immature female rat brain at 1 hr low time interval; format: ADME, organism-based; settings: in vivo; procedure, shortened: as §1
Rattus norvegicus [17] = species: Rattus norvegicus; assay: Tissue biodistribution into estrogen-primed immature female rat brain at 1 hr time interval; format: ADME, organism-based; settings: in vivo; procedure, shortened: as §1
Rattus norvegicus [18] = species: Rattus norvegicus; assay: Tissue biodistribution into estrogen-primed immature female rat brain at 3 hr time interval; format: ADME, organism-based; settings: in vivo; procedure, shortened: as §1
Rattus norvegicus [19] = species: Rattus norvegicus; assay: Tissue biodistribution into estrogen-primed immature female rat fat at 1 hr blocked time interval; format: ADME, organism-based, Adipose tissue; settings: in vivo; procedure, shortened: as §1
[20] = Partition coefficient (logP); format: physicochemical; settings: octanol/water; read-out: logP
Procedure, shortened: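 log P(o/w) (octanol/water) estimated by a reversed-phase HPLC method.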

[21] = target: T1, Progesterone receptor (Homo sapiens) (UniProt P06401); assay: Binding selectivity index as the ratio of RBA value to that of NSB value.
T1 sequence (whole entry): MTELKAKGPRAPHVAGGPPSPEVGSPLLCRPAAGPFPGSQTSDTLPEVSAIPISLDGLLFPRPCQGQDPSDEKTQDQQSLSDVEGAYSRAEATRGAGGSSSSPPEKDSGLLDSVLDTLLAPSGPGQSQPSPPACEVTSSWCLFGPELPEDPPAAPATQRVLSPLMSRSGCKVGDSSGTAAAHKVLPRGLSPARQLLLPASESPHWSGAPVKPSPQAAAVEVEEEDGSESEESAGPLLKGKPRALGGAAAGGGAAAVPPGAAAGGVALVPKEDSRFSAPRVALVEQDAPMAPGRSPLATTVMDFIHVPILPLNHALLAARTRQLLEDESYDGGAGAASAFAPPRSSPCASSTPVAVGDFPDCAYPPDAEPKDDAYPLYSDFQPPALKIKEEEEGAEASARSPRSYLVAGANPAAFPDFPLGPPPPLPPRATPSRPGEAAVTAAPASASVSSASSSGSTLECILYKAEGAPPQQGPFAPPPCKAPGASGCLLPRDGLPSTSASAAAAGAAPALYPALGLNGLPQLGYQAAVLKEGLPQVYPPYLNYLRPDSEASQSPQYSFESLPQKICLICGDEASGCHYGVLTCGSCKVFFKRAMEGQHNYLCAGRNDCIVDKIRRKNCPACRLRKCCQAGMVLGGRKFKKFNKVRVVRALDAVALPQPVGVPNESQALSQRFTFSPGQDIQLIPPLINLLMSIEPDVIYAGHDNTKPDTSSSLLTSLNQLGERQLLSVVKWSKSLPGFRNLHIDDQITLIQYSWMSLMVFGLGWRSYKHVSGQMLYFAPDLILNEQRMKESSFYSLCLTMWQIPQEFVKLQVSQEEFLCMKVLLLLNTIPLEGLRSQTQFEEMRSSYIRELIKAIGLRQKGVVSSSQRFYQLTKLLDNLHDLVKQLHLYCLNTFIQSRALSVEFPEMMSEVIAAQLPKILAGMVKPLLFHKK
Procedure, shortened: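 BSI calculated as the ratio of RBA to NSB.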

[22] = target: T1, Progesterone receptor (Homo sapiens); assay: Nonspecific binding affinity against progesterone receptor was estimated relative to compound R5020
[23] = target: T1, Progesterone receptor (Homo sapiens); assay: Relative binding affinity against progesterone receptor at 0 degree Celsius determined in a competitive radiometric binding assay (R5020=100%).
Procedure, shortened: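 Competitive radiometric binding at 0 °C against tritium-labeled R5020 as the standard (RBA = 100). Values are the average of two experiments.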

Rattus norvegicus [24] = species: Rattus norvegicus; assay: Tissue biodistribution into estrogen-primed immature female rat lung at 3 hr time interval; format: ADME, organism-based; settings: in vivo; procedure, shortened: as §1
Rattus norvegicus [25] = species: Rattus norvegicus; assay: Tissue biodistribution into estrogen-primed immature female rat bone at 1 hr low time interval; format: ADME, organism-based, Bone element; settings: in vivo; procedure, shortened: as §1
Rattus norvegicus [26] = species: Rattus norvegicus; assay: Tissue biodistribution into estrogen-primed immature female rat uterus/muscle at 1 hr blocked time interval; format: ADME, organism-based; settings: in vivo; procedure, shortened: as §1

**Q.** Which uterus/blood ratio (Rattus norvegicus [1]) does the source give for `CC1(c2ccco2)O[C@@H]2CC3C4CCC5=CC(=O)CC[C@@H]5C4CC[C@]3(C)[C@]2(C(=O)CF)O1` (stereo partly specified) here?
**A.** 71.1

**Q.** And the Injected dose/g (Rattus norvegicus [2])?
**A.** 1.86%

**Q.** And the Injected dose/g (Rattus norvegicus [3])?
**A.** 2.86%

**Q.** And the Injected dose/g (Rattus norvegicus [4])?
**A.** 4.16%

**Q.** What about the Injected dose/g (Rattus norvegicus [5]) of the same compound?
**A.** 12.09%

**Q.** What about the “Uterus to muscle uptake ratio” value (Rattus norvegicus [6]) of the same compound?
**A.** 12.07%

**Q.** What about the ratio (Rattus norvegicus [7]) of the same compound?
**A.** 53.1

**Q.** What about the Injected dose/g (Rattus norvegicus [8]) of the same compound?
**A.** 0.6%

**Q.** What about the Injected dose/g (Rattus norvegicus [9]) of the same compound?
**A.** 0.35%

**Q.** And the Injected dose/g (Rattus norvegicus [10])?
**A.** 0.32%

**Q.** And the Injected dose/g (Rattus norvegicus [11])?
**A.** 0.14%

**Q.** And the Injected dose/g (Rattus norvegicus [12])?
**A.** 1.29%

**Q.** And the Injected dose/g (Rattus norvegicus [13])?
**A.** 1.15%

**Q.** What about the Injected dose/g (Rattus norvegicus [14]) of the same compound?
**A.** 1.51%

**Q.** What about the Injected dose/g (Rattus norvegicus [15]) of the same compound?
**A.** 0.49%

**Q.** What about the Injected dose/g (Rattus norvegicus [16]) of the same compound?
**A.** 0.34%

**Q.** And the Injected dose/g (Rattus norvegicus [17])?
**A.** 0.58%

**Q.** And the Injected dose/g (Rattus norvegicus [18])?
**A.** 0.19%

**Q.** What about the Injected dose/g (Rattus norvegicus [19]) of the same compound?
**A.** 3.48%

**Q.** What about the logP [20] of the same compound?
**A.** 4.13

**Q.** And the BSI [21]?
**A.** 159

**Q.** What about the NSB [22] of the same compound?
**A.** 1.09

**Q.** What about the RBA [23] of the same compound?
**A.** 173

**Q.** What about the Injected dose/g (Rattus norvegicus [24]) of the same compound?
**A.** 0.27%

**Q.** And the Injected dose/g (Rattus norvegicus [25])?
**A.** 0.84%

**Q.** And the uterus/muscle ratio (Rattus norvegicus [26])?
**A.** 2.68
